Converted amounts (≈) assume the structure as drawn.
Tests used:
K562 = experiment: Cytotoxicity against […] leukemic cell line, by means of standard proliferation assay; format: functional, cell-based; conditions: Homo sapiens
[1] = biological target: T1, Peptidyl-prolyl cis-trans isomerase FKBP1A (Homo sapiens, UniProt P62942); experiment: Compound was evaluated for its inhibitory effect on human FK506 binding protein 12 by means of protease-coupled PPIase assay
How it was run: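 Recombinant hFKBP12 (14 nM) preincubated ≥5 min with effectors (0.01–200 μM, diluted from DMSO stocks, organic solvent usually below 0.1% v/v) in 35 mM HEPES pH 7.8. Reaction started with Suc-Ala-Phe-Pro-Phe-pNA (24.0 μM); α-chymotrypsin (410 μg/mL) as isomer-specific protease; 4-nitroaniline release read at 390 nm, 10 °C. First-order k_enz derived; IC50 from concentration dependence; mean ± SD of three determinations.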

L929 = experiment: Cytotoxicity against mouse L-929 fibroblast cell line, by means of standard proliferation assay; format: functional, cell-based
Rattus norvegicus [2] = experiment: Weight difference between EDL muscles of axotomized left hind limbs and corresponding right controls 8 weeks (dose=30 mg/kg); format: functional, Muscle tissue
How it was run: (§1)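 Female HAN:Wist rats (4 months old) underwent left sciatic neurotomy with 30 mg/kg given locally at the lesion. EDL muscles were taken at 8 or 10 weeks and weighed relative to protein concentration. The % weight difference, lesioned left versus intact right limb, was expressed relative to placebo controls. Values are mean ± SD of n animals.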

Rattus norvegicus [3] = experiment: Effect on Axonal Regeneration following sciatic nerve neurotomy at a dose of 30 mg/kg after 10 weeks; format: functional
How it was run: (§2)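 Left sciatic nerve cut (neurotomy) in 4-month-old female HAN:Wist rats under intramuscular Rompun/Ketavet anaesthesia. A single 30 mg/kg dose was applied at the lesion site. Walking behaviour was scored up to 8 or 10 weeks after surgery. Values are % increase in rate of functional recovery versus placebo-treated rats, given as mean ± SD of n animals.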

Rattus norvegicus [4] = experiment: Effect on Axonal Regeneration following sciatic nerve neurotomy at a dose of 30 mg/kg after 8 weeks; format: functional; how it was run: as §2
Rattus norvegicus [5] = experiment: Weight difference between EDL muscles of axotomized left hind limbs and corresponding right controls 10 weeks (dose=30 mg/kg); format: functional, Muscle tissue; how it was run: as §1
Rattus norvegicus [6] = experiment: Effect on Axonal Regeneration following sciatic nerve neurotomy at a dose of 1 mg/kg after 10 weeks; format: functional
How it was run: (§3)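 Sciatic nerve of left hind leg lesioned (neurotomy) in 4-month-old female HAN:Wist rats under intramuscular Rompun (16 mg/kg)/Ketavet (125 mg/kg) anesthesia. Functional recovery scored from walking behavior. EDL muscle weights of the lesioned left limb and the unlesioned right limb compared, with weights related to protein concentration. Weight differences expressed as percentages relative to placebo; mean ± SD of n animals.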

Rattus norvegicus [7] = experiment: Weight difference between EDL muscles of axotomized left hind limbs and corresponding right controls 10 weeks (dose=1 mg/kg); format: functional, Muscle tissue; how it was run: as §3
[8] = Inhibition constant(Ki) for inhibition of PPIase activity of Escherichia coli SlyD (Conc=2 uM) of FKBPs family
How it was run: (§4)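 PPIase assay coupled to trypsin 210 μg/mL, using Suc-Ala-Phe-Pro-Arg-pNA 34.0 μM (SlyD) or Ac-Ala-Ala-Ser(P)-Pro-Arg-pNA 26.0 μM (hPin1). Enzyme was preincubated at least 5 min with inhibitor (0.01–200 μM) in 35 mM HEPES pH 7.8. Absorbance at 390 nm was followed at 10 °C, and first-order catalytic rate constants were fitted to a competitive model.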

[9] = Inhibition constant(Ki) for inhibition of PPIase activity of Escherichia coli FK506 binding protein 26 (Conc=1 uM) of FKBPs family
How it was run: (§5)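 Protease-coupled PPIase assay with α-chymotrypsin 410 μg/mL and Suc-Ala-Phe-Pro-Phe-pNA 24.0 μM. Enzyme was preincubated at least 5 min with inhibitor (0.01–200 μM) in 35 mM HEPES pH 7.8, DMSO usually below 0.1%. 4-Nitroaniline release was read at 390 nm, 10 °C, and first-order k_enz derived. Ki came from nonlinear competitive-inhibition fit; mean ± SD of three.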

[10] = Inhibition constant(Ki) for inhibition of PPIase activity of human Cyclophilin 18 (Conc=2 nM)
How it was run: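 hCyp18 was expressed recombinantly in E. coli and assayed for PPIase activity with α-chymotrypsin 410 μg/mL and Suc-Ala-Phe-Pro-Phe-pNA 24.0 μM. It was preincubated at least 5 min with 0.01–200 μM inhibitor in 35 mM HEPES pH 7.8. 4-Nitroaniline was monitored at 390 nm, 10 °C, and constants were obtained by competitive nonlinear fit.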

[11] = biological target: T1, Peptidyl-prolyl cis-trans isomerase FKBP1A; experiment: Inhibition constant(Ki) for inhibition of PPIase activity of human FK506 binding protein 12 (Conc=14 nM) of FKBPs family; how it was run: as §5
[12] = Inhibition constant(Ki) for inhibition of PPIase activity of Escherichia coli parvulin (Conc=6 nM) of Parvulins sfamily
[13] = biological target: Peptidyl-prolyl cis-trans isomerase NIMA-interacting 1 (Homo sapiens, UniProt Q13526); experiment: Inhibition constant(Ki) for inhibition of PPIase activity of human Peptidyl-prolyl cis-trans isomerase NIMA-interacting 1 (Conc=4 nM) of Parvulins family; how it was run: as §4
Peptidyl-prolyl cis-trans isomerase NIMA-interacting 1, sequence (Q13526 whole entry): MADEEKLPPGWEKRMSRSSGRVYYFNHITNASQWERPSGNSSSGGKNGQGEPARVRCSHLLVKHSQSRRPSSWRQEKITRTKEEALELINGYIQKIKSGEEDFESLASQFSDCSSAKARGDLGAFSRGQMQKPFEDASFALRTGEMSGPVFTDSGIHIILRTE

[14] = Inhibition constant(Ki) for inhibition of PPIase activity of Escherichia coli trigger factor (Conc=12 nM) of FKBPs family; how it was run: as §5

T1 sequence (P62942 whole entry): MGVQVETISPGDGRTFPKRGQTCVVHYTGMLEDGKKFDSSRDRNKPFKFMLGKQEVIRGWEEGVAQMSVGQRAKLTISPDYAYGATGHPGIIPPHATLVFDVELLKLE

Compound	IC50 (K562)	IC50 [1]	IC50 (L929)	other results
C[C@@H]1C[C@@H]([C@H](O)CC2CC(=O)N(Cc3ccccc3)C(=O)C2)C(=O)[C@@H](C)C1	81.6 µg/mL (≈ 220 µM)	117 µM	135 µg/mL (≈ 364 µM)	
C[C@@H]1C[C@@H]([C@H](O)CC2CC(=O)N(CC(N)=O)C(=O)C2)C(=O)[C@@H](C)C1	4.6 µg/mL (≈ 13.6 µM)	21.6 µM	5.3 µg/mL (≈ 15.7 µM)	
CCOC(=O)CN1C(=O)CC(C[C@@H](O)[C@@H]2C[C@@H](C)C[C@H](C)C2=O)CC1=O	64.9 µg/mL (≈ 177 µM)	4.4 µM	76.7 µg/mL (≈ 209 µM)	Weight difference (Rattus norvegicus [2]): 20%; Walking behaviour (Rattus norvegicus [3]): 14%; Walking behaviour (Rattus norvegicus [4]): 46%; Weight difference (Rattus norvegicus [5]): 13%
C[C@@H]1C[C@@H]([C@H](O)CC2CC(=O)N(C)C(=O)C2)C(=O)[C@@H](C)C1	133 µg/mL (≈ 449 µM)	124 µM	> 200 µg/mL	
C[C@@H]1C[C@@H]([C@H](O)CC2CC(=O)NC(=O)C2)/C(=N\O)[C@@H](C)C1	116 µg/mL (≈ 393 µM)	177 µM	86.9 µg/mL (≈ 293 µM)	
CC(=O)O[C@H](CC1CC(=O)NC(=O)C1)[C@@H]1C[C@@H](C)C[C@H](C)C1=O	1.1 µg/mL (≈ 3.4 µM)	> 200 µM	9.3 µg/mL (≈ 28.8 µM)	
CCOC(=O)CN1C(=O)CC(C[C@@H](OC(=O)NC23C[C@H]4C[C@@H](C2)C[C@@H](C3)C4)[C@@H]2C[C@@H](C)C[C@H](C)C2=O)CC1=O		> 200 µM		
CCOC(=O)CCCN1C(=O)CC(C[C@@H](O)[C@@H]2C[C@@H](C)C[C@H](C)C2=O)CC1=O	109 µg/mL (≈ 276 µM)	22.3 µM	145 µg/mL (≈ 366 µM)	
C=CC[C@@H]1/C=C(\C)C[C@H](C)C[C@H](OC)[C@H]2O[C@@](O)(C(=O)C(=O)N3CCCC[C@H]3C(=O)O[C@H](/C(C)=C/[C@@H]3CC[C@@H](O)[C@H](OC)C3)[C@H](C)[C@@H](O)CC1=O)[C@H](C)C[C@@H]2OC [TACROLIMUS ANHYDROUS]				Walking behaviour (Rattus norvegicus [6]): 100%; Weight difference (Rattus norvegicus [7]): 18%
C[C@@H]1C[C@@H]([C@H](O)CC2CC(=O)NC(=O)C2)C(=O)[C@@H](C)C1 [CYCLOHEXIMIDE]	< 0.39 µg/mL	3.6 µM	< 0.39 µg/mL	Ki [8]: > 200 µM; Ki [9]: 10.3 µM; Ki [10]: > 200 µM; Ki [11]: 3.4 µM; Ki [12]: 187 µM; Ki [13]: > 200 µM; Ki [14]: > 200 µM
C[C@@H]1C[C@@H]([C@H](O)CC2CC(=O)N(Cc3ccc(C#N)cc3)C(=O)C2)C(=O)[C@@H](C)C1	0.8 µg/mL (≈ 2.02 µM)	68.2 µM	1.4 µg/mL (≈ 3.53 µM)	
